The text below walks through data of ChEMBL document CHEMBL1143141, “Regioselective synthesis and antitumor screening of some novel N-phenylpyrazole derivatives” (Bioorg Med Chem, 2008).

In brackets after ≈: the same amount, converted by molar mass.

Experiment [1] deals with Ehrlich. The experiment can be described thus: Antitumor activity against mouse Ehrlich ascites carcinoma cells at 100 ug/ml relative to doxorubicin after 2 hrs. The class given is functional. In outline: (§1)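 Ehrlich ascites carcinoma cell suspension was exposed to compound for 2 h. Percent nonviable cells was scored by trypan blue dye exclusion. Potency was calculated from the percentage change relative to doxorubicin, which served as reference. Data are means with SE. Treated and control tubes were compared by one-way ANOVA with Duncan's multiple range test.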

The test system of experiment [2] is Ehrlich. The experiment is described as follows: Antitumor activity against mouse Ehrlich ascites carcinoma cells at 50 ug/ml relative to doxorubicin after 2 hrs. The class given is functional. The method in brief:
as §1

Experiment [3] deals with Ehrlich. The experiment is described as follows: Antitumor activity against mouse Ehrlich ascites carcinoma cells at 25 ug/ml relative to doxorubicin after 2 hrs. Type of experiment: functional. The method in brief: as §1
Experiment [4] has as its system Ehrlich. The experiment can be described thus: Antitumor activity against mouse Ehrlich ascites carcinoma cells. Type of experiment: functional, cell-based. In outline: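 Ehrlich ascites carcinoma cell suspension was exposed to test compound at three levels (25, 50, 100) for 2 h. Nonviable cells were counted by trypan blue exclusion, using a 1:10 water dilution of a 1 g/100 ml dye stock. The IC50 was calculated against a saline control group. Doxorubicin served as positive control.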

As usually defined, the IC50 is the concentration that inhibits the measured activity by half. Turning to `CC(=O)c1nn(-c2cccc(C)c2)cc1C(=O)c1c(C(=O)Nc2ccccc2)nn(-c2ccccc2)c1C`, the Activity in the experiment on Ehrlich [1] is given as 20%; in the experiment on Ehrlich [2], 10%; in the experiment on Ehrlich [3], 0%. The same compound returned a half-maximal inhibitory concentration (IC50) with Ehrlich [4] of 100 µg/mL (≈ 199 µM).

As to `CC(=O)c1c(C(=O)Nc2ccccc2)nn(-c2ccccc2)c1C`, the Activity with Ehrlich [1], in the experiment with Ehrlich [2] and in the experiment on Ehrlich [3] was 0% in each case.

In the case of `Cc1c(C(=O)c2cn(-c3ccccc3)nc2C(=O)Nc2ccccc2)c(C(=O)Nc2ccccc2)nn1-c1ccccc1`, the Activity with Ehrlich [1] is recorded as 35%; with Ehrlich [2], 20%; in the experiment with Ehrlich [3], 5%. The compound further gave an IC50 in the experiment on Ehrlich [4] of 70 µg/mL (≈ 124 µM).

On to `CC(=O)c1nn(-c2ccc(C)cc2)cc1C(=O)c1c(C(=O)Nc2ccccc2)nn(-c2ccccc2)c1C`, for which the Activity in the experiment on Ehrlich [1] was 10%; in the experiment with Ehrlich [2], 5%; in the experiment on Ehrlich [3], 0%. Moreover, the IC50 in the experiment with Ehrlich [4] was more than 100 µg/mL.

`COc1cccc2c1C(=O)c1c(O)c3c(c(O)c1C2=O)C[C@@](O)(C(=O)CO)C[C@@H]3O[C@H]1C[C@H](N)[C@H](O)[C@H](C)O1` [DOXORUBICIN]: the Activity stood at 100% with Ehrlich [1], 55% with Ehrlich [2] and 20% in the experiment with Ehrlich [3]. Also, the IC50 in the experiment with Ehrlich [4] came out at 35 µg/mL (≈ 64.4 µM).

As to `CCOC(=O)c1nn(-c2ccc([N+](=O)[O-])cc2)cc1C(=O)c1c(C(=O)Nc2ccccc2)nn(-c2ccccc2)c1C`, the Activity with Ehrlich [1], in the experiment with Ehrlich [2] and with Ehrlich [3] was 0% in each case.

Take `CC(=O)c1nn(-c2ccc(Br)cc2)cc1C(=O)c1c(C(=O)Nc2ccccc2)nn(-c2ccccc2)c1C`: the Activity with Ehrlich [1] is given as 25%; with Ehrlich [2], 15%; with Ehrlich [3] it was 0%. Further, the concentration for half-maximal inhibition (IC50) in the experiment on Ehrlich [4] was more than 100 µg/mL.

With `CCOC(=O)c1nn(-c2ccccc2)cc1C(=O)c1c(C(=O)Nc2ccccc2)nn(-c2ccccc2)c1C`, the results for the Activity with Ehrlich [1], in the experiment with Ehrlich [2] and in the experiment on Ehrlich [3] were 10%, 0% and 0%, respectively. In the experiment with Ehrlich [4], this compound came in with an IC50 of more than 100 µg/mL.

Regarding `Cc1c(C(=O)c2cn(-c3ccccc3)nc2-c2ccccc2)c(C(=O)Nc2ccccc2)nn1-c1ccccc1`, the Activity with Ehrlich [1], with Ehrlich [2] and in the experiment on Ehrlich [3] was 0% each time.

As for `CC(=O)c1nn(-c2ccccc2)cc1C(=O)c1c(C(=O)Nc2ccccc2)nn(-c2ccccc2)c1C`, the results for the Activity in the experiment on Ehrlich [1], in the experiment with Ehrlich [2] and with Ehrlich [3] were 20%, 5% and 0%, respectively. Further, the IC50 in the experiment on Ehrlich [4] is more than 100 µg/mL.

For `CCOC(=O)c1nn(-c2ccc(Br)cc2)cc1C(=O)c1c(C(=O)Nc2ccccc2)nn(-c2ccccc2)c1C`, the Activity in the experiment with Ehrlich [1] stood at 20%; in the experiment on Ehrlich [2] it was 10%; with Ehrlich [3] it was 0%. The IC50 with Ehrlich [4] was more than 100 µg/mL.

Consider `Cc1c(C(=O)/C=C/N(C)C)c(C(=O)Nc2ccccc2)nn1-c1ccccc1`, for which the Activity stood at 10% in the experiment on Ehrlich [1], 5% in the experiment on Ehrlich [2] and 0% in the experiment with Ehrlich [3]. The half-inhibitory concentration (IC50) in the experiment with Ehrlich [4] is more than 100 µg/mL.
